Results pooled from the literature.
OPRM1: Mu-type opioid receptor (OPRM1, Homo sapiens, UniProt P35372)
CYP2A6: Cytochrome P450 2A6 (CYP2A6, Homo sapiens, UniProt P11509)
Slc6a4: Sodium-dependent serotonin transporter (Slc6a4, Rattus norvegicus, UniProt P31652)

| SMILES | target | assay | test system | conditions | endpoint | result |
| --- | --- | --- | --- | --- | --- | --- |
| Cc1c(C(=O)NN2CCOCC2)nn(-c2ccc(Cl)cc2Cl)c1-c1ccc(I)cc1 | OPRM1 | ligand displacement, radioligand | – | cell membranes | Ki | 2140 nM |
| C#Cc1ccc2cc(-c3ccccc3)c(=O)oc2c1 | CYP2A6 | enzyme activity, inhibitor | – | 6 min, pH 7.6 | Ki | > 25000 nM |
| CNC(=O)[C@@]12C[C@@H]1[C@@H](n1cnc3c(NC)nc(C#C[c-]4cccc4)nc31)[C@H](O)[C@@H]2O.[Fe+2].c1cc[cH-]c1 | Adenosine receptor A3 (Mus musculus, UniProt Q61618) | ligand displacement, radioligand | – | cell membranes | Ki | 5.46 nM |
| CCCCN1CCC(COC(=O)c2ccc(N)c(OCF)c2)CC1 | OPRM1 | cell-free assay, radioligand | – | – | Ki | > 10000 nM |
| COc1cc(C2Oc3c(OC)cccc3C3CC(c4cc(C)ccc4O)=NN32)ccc1O (centres unmarked) | Prostaglandin E synthase 3 (Homo sapiens, UniProt Q15185) | binding, MST | – | – | Kd | 1180 nM |
| C#Cc1cccc2oc(-c3ccccc3)cc(=O)c12 | CYP2A6 | enzyme activity, inhibitor | – | 6 min, pH 7.6 | Ki | > 25000 nM |
| OC[C@@]12C[C@@H]1[C@@H](n1cnc3c(NC(C4CCCC4)C4CCCC4)nc(Cl)nc31)[C@H](O)[C@@H]2O | OPRM1 | cell-free assay, radioligand | – | – | Ki | 3500 nM |
| Cc1occc(=S)c1O | Carbonic anhydrase 15 (Mus musculus, UniProt Q99N23) | enzyme activity, inhibitor, stopped-flow | – | – | Ki | 3100 nM |
| CCCN1CCN(c2ccc(-c3cncc(Cl)c3N3CCC4(CCNC4=O)CC3)cc2)CC1 | Glycogen synthase kinase-3 alpha (GSK3A, Homo sapiens, UniProt P49840) | cell-free assay | – | lysate | Kd | 1750 nM |
| CC(=O)N[C@H](C(=O)N1C[C@H](O)C[C@H]1C(=O)NCc1ccc(-c2scnc2C)cc1)C(C)(C)SCCCCCCNC(=O)C[C@@H]1N=C(c2ccc(Cl)cc2)c2c(sc(C)c2C)-n2c(C)nnc21 | Bromodomain-containing protein 4, BD2 (BRD4, Homo sapiens, UniProt O60885) | binding | – | – | Kd | 44 nM |
| C#Cc1ccc(-c2cc(=O)c3ccccc3o2)cc1 | CYP2A6 | enzyme activity, inhibitor | – | 6 min, pH 7.6 | Ki | > 25000 nM |
| COc1cc2c(cc1OC)C(=O)N(CCCCN1C(=O)/C(=N\NC(=S)N(C)C)c3ccccc31)CC2 | ATP-dependent translocase ABCB1 (ABCB1, Homo sapiens, UniProt P08183) | transporter efflux, inhibitor, fluorescence | MDCK-MDR1 | – | EC50 | 11000 nM |
| Cc1cnc(-c2ccc(-c3ccc(NC(=O)Nc4c(F)cc(F)cc4F)cc3F)c3c2C(=O)NC3)[nH]1 | Tyrosine-protein kinase Yes (YES1, Homo sapiens, UniProt P07947) | binding, competition with immobilised ligand | – | – | Kd | 310 nM |
| c1ccc(-n2nnnc2N2CCNCC2)cc1 | Slc6a4 | ligand displacement, radioligand | – | – | Ki | > 20000 nM |
| Cc1cc2c(NC(=O)c3cccc(C(=O)O)c3)cccc2nn1 | Bromodomain-containing protein 4, BD1 (BRD4, Homo sapiens, UniProt O60885) | binding, competition with immobilised ligand | – | – | Kd | 41000 nM |
| C#Cc1ccc2oc(-c3ccccc3)cc(=O)c2c1 | CYP2A6 | enzyme activity, inhibitor | – | 6 min, pH 7.6 | Ki | > 25000 nM |
| CN(C)c1ccc(C(CNC(=O)c2ccc(Br)cc2)N(C)C)cc1 (centres unmarked) | Slc6a4 | ligand displacement, radioligand | – | – | Ki | 305 nM |
